Consider seven substances from article PMC10546156 (Journal for Immunotherapy of Cancer, 2023).

This experiment has as its system HLA-typed donor PBMC, CD8 T cells. The experiment can be described thus: Immunogenicity assessment: tetramer/dextramer staining of donor T cells. The class given is cell-based, human. The note with it: two C*07:01 healthy donor buffy coats, prior to or after sequential dextramer enrichment. A digest of the protocol: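 Dextramers were assembled from UV-exchange MHC monomers. 1–3×10^8 PBMC were treated with 50 nM dasatinib plus FcR block (30 min, 37°C), then with 10 µg/mL dextramer pool (1 h, 4°C), and bead-enriched sequentially over two columns. Enriched cells were either surface-stained for flow cytometry with the whole sample acquired, or expanded 10–14 days (irradiated allogeneic feeders, anti-CD3/28, IL-2 300 IU/mL, IL-7/IL-15 5 ng/mL) before re-enrichment.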

In the case of _FRRS(ph)PTKSSL_ [pRBM14], the “C*07:01 PP-CTL responses by dextramer pool” value (“C*07:01 PP-CTL responses” for short) is recorded as “could not detect responses”.

In the case of _HRYS(ph)TPHAF_ [pRAF1], the “C*07:01 PP-CTL responses” value is “could not detect responses”.

On to _KRAS(ph)FAKSV_ [pWNK], for which the “C*07:01 PP-CTL responses” value is “could not detect responses”.

Regarding _KRAS(ph)GQAFEL_ [pSTMN], the “C*07:01 PP-CTL responses” value is given as “could not detect responses”.

As for _RRFS(ph)GTAVY_ [pZNF518A], the “C*07:01 PP-CTL responses” value is reported as “could not detect responses”.

As for _RRPS(ph)LLSEF_ [pNCOR], the “C*07:01 PP-CTL responses” value was “could not detect responses”.

As for _RRYS(ph)DPPTY_ [pMYO9B], the “C*07:01 PP-CTL responses” value is listed as “could not detect responses”.
